The values below come from ChEMBL document CHEMBL4145471, “New 1,5 and 2,5-disubstituted tetrazoles-dependent activity towards surface barrier of Candida albicans” (Eur J Med Chem, 2018).

The term MIC denotes the smallest concentration in the dilution series that meets the test's criterion for growth inhibition.

Common to all, as to assay type: functional
The subject of assay [1] is Candida albicans. As to the kind of experiment: Ratio of MIC for Candida albicans ATCC 90028 in presence of ergosterol to MIC for Candida albicans ATCC 90028 in absence of ergosterol. Put shortly: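 MICs per modified M27-A3 in RPMI with or without ergosterol (final 400 µg/mL, dissolved in 10% DMSO/1% Tween 80 with heating). Inoculum 10³ CFU/mL; tetrazoles and itraconazole tested at 512–1 µg/mL, amphotericin B at 125–0.24 µg/mL. Plates were incubated at 35°C and read at 72 h; MIC was the lowest concentration with no visible growth. Run in triplicate on three days, geometric means.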

In assay [2] the test system is Candida albicans. The assay can be described thus: Antifungal activity against Candida albicans ATCC 90028 after 48 hrs by M27-A3 microdilution method. As to conditions: ATCC 90028, 48 h. (In broth dilution the organism is exposed to a series of concentrations in liquid medium.)
Assay [3] deals with Candida albicans. The assay can be described thus: Antifungal activity against Candida albicans ATCC 90028 at 0.5 ug/ml after 18 hrs relative to control. The procedure, abridged:
(§1)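 Planktonic broth microdilution per M27-A3 in MOPS-buffered RPMI 1640 (pH 7.0), final inoculum 1.8×10^3 cells/mL, compounds 0.0313–16 µg/mL from 1600 µg/mL stocks in ethanol or DMSO. Incubated at 35°C without agitation; OD405 read at 18 and 48 h. % inhibition was derived from test, sterility (no inoculum) and solvent growth-control wells. Amphotericin B at 0.5 µg/mL served as the 100% control.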

The subject of assay [4] is Candida albicans. As to the kind of experiment: Antifungal activity against Candida albicans ATCC 90028 at 0.5 ug/ml after 48 hrs relative to control. The procedure, abridged: as §1
Assay [5] concerns Candida albicans. As to the kind of experiment: Antifungal activity against Candida albicans ATCC 90028 after 72 hrs in presence of ergosterol by M27-A3 microdilution method. To be noted: ATCC 90028, 72 h. Put shortly: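 Ergosterol-modified M27-A3 assay. Compounds at 512-1 µg/mL serially diluted in RPMI; the 10^3 CFU/mL inoculum is made in RPMI with ergosterol (dissolved in 10% DMSO/1% Tween 80, heated), giving 400 µg/mL ergosterol in the wells. Itraconazole and amphotericin B serve as controls. Plates at 35°C, read after 72 h. MIC is the lowest concentration without visible growth; triplicate on three days, geometric means.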

In assay [6] the test system is Candida albicans. The assay can be described thus: Antifungal activity against Candida albicans ATCC 90028 after 72 hrs by M27-A3 microdilution method. As to conditions: ATCC 90028, 72 h.
Assay [7] has as its system Candida albicans. As to the kind of experiment: Antifungal activity against Candida albicans ATCC 90028 at 16 ug/ml after 18 hrs relative to control. The procedure, abridged: as §1
In assay [8] the test system is Candida albicans. The assay can be described thus: Antifungal activity against Candida albicans ATCC 90028 at 16 ug/ml after 48 hrs relative to control. Put shortly:
as §1

Assay [9] has as its system Candida albicans. The assay can be described thus: Antifungal activity against Candida albicans ATCC 90028 at 8 ug/ml after 18 hrs relative to control. The procedure, abridged:
as §1

Assay [10] concerns Candida albicans. As to the kind of experiment: Antifungal activity against Candida albicans ATCC 90028 at 8 ug/ml after 48 hrs relative to control. Put shortly: as §1
Assay [11] relates to Candida albicans. As to the kind of experiment: Antifungal activity against Candida albicans ATCC 90028 at 4 ug/ml after 18 hrs relative to control. The procedure, abridged:
as §1

For assay [12], the system named is Candida albicans. The assay can be described thus: Antifungal activity against Candida albicans ATCC 90028 at 4 ug/ml after 48 hrs relative to control. Put shortly: as §1
Assay [13] concerns Candida albicans. The assay can be described thus: Antifungal activity against Candida albicans ATCC 90028 at 2 ug/ml after 18 hrs relative to control. Put shortly:
as §1

Assay [14] deals with Candida albicans. As to the kind of experiment: Antifungal activity against Candida albicans ATCC 90028 at 2 ug/ml after 48 hrs relative to control. Put shortly: as §1
The test system of assay [15] is Candida albicans. As to the kind of experiment: Antifungal activity against Candida albicans ATCC 90028 at 1 ug/ml after 18 hrs relative to control. The procedure, abridged: as §1
The test system of assay [16] is Candida albicans. The assay can be described thus: Antifungal activity against Candida albicans ATCC 90028 at 1 ug/ml after 48 hrs relative to control. The procedure, abridged:
as §1

Assay [17] has as its system Candida albicans. The assay can be described thus: Antifungal activity against Candida albicans ATCC 90028 at 0.25 ug/ml after 18 hrs relative to control. The procedure, abridged:
(§2)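 Fluconazole (water stock, diluted in RPMI 1640) tested by CLSI M27-A3 broth microdilution against C. albicans ATCC 90028. Inoculum 1.8×10^3 cells/mL in RPMI 1640 buffered with MOPS, pH 7.0. Incubation at 35°C without agitation, read at 18 and 48 h. Growth by OD405 and visually; inhibition % calculated against solvent growth-control wells after subtracting sterility-control wells.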

The test system of assay [18] is Candida albicans. The assay can be described thus: Antifungal activity against Candida albicans ATCC 90028 at 0.25 ug/ml after 48 hrs relative to control. The procedure, abridged: as §2
Assay [19] relates to Candida albicans. As to the kind of experiment: Antifungal activity against Candida albicans ATCC 90028 at 0.125 ug/ml after 18 hrs relative to control. The procedure, abridged: as §1
Assay [20] deals with Candida albicans. The assay can be described thus: Antifungal activity against Candida albicans ATCC 90028 at 0.125 ug/ml after 48 hrs relative to control. The procedure, abridged:
as §1

Assay [21] has as its system Candida albicans. As to the kind of experiment: Antifungal activity against Candida albicans ATCC 90028 at 0.0625 ug/ml after 18 hrs relative to control.
The test system of assay [22] is Candida albicans. The assay can be described thus: Antifungal activity against Candida albicans ATCC 90028 at 0.0625 ug/ml after 48 hrs relative to control. The procedure, abridged:
as §1

The subject of assay [23] is Candida albicans. As to the kind of experiment: Antifungal activity against Candida albicans ATCC 90028 at 0.0313 ug/ml after 18 hrs relative to control.
In assay [24] the test system is Candida albicans. The assay can be described thus: Antifungal activity against Candida albicans ATCC 90028 at 0.0313 ug/ml after 48 hrs relative to control.
In assay [25] the test system is Candida albicans. The assay can be described thus: Fungicidal activity against Candida albicans ATCC 90028 at 16 ug/ml after 48 hrs by M27-A3 microdilution method. Put shortly:
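After 48 h at 35°C in M27-A3 microdilution plates (compound at 16 µg/mL), 50 µL aliquots from treated and solvent-control wells were diluted 10^4 in PBS and plated on drug-free Sabouraud dextrose agar, then incubated 48 h at 35°C. Reduction R = lg CFU/mL control − lg CFU/mL treated; R ≥ 3 defined as fungicidal.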

Converted amounts (≈) assume the structure as drawn.

As to `CCC(C)n1ncn(-c2ccc(N3CCN(c4ccc(OCC5COC(Cn6cncn6)(c6ccc(Cl)cc6Cl)O5)cc4)CC3)cc2)c1=O` (centres undefined) [ITRACONAZOLE], in assay [1], the Ratio was 2.
In turn, `OC(Cn1cncn1)(Cn1cncn1)c1ccc(F)cc1F` [FLUCONAZOLE] returned an MIC in assay [2] of 0.25 µg/mL (≈ 0.816 µM).
For the compound `C[C@@H]1[C@H](O)[C@@H](C)/C=C/C=C/C=C/C=C/C=C/C=C/C=C/[C@H](O[C@@H]2O[C@H](C)[C@@H](O)[C@H](N)[C@@H]2O)C[C@@H]2O[C@](O)(C[C@@H](O)C[C@@H](O)[C@H](O)CC[C@@H](O)C[C@@H](O)CC(=O)O[C@H]1C)C[C@H](O)[C@H]2C(=O)O` [AMPHOTERICIN B], the Activity in assay [3] and in [4] was 100% each time. Further, the values for the MIC in assay [5] and in assay [6] were 0.24 µg/mL and 0.03 µg/mL (≈ 0.0325 µM), respectively.
Regarding `ClCCCn1nnnc1-c1ccccc1`, the Activity in assay [7] turned out to be 98.95%; in assay [8], 99.05%; in assay [9], 98.57%; in assay [10], 98.81%; in assay [11], 98.66%; in assay [12] it was 98.9%. Moreover, the Activity was 95.82% in [13]; 97.23% in assay [14]; 96.69% in assay [15]; 98.8% in [16]; 97.53% in assay [3]; 98.82% in [4]. Further, the Activity is given as 94.68% in assay [17]; 98.19% in assay [18]; 98.12% in assay [19]; 99.16% in assay [20]; 99.45% in assay [21]; 99.12% in assay [22]. In addition, the Activity is reported as 99.65% in [23], 99.02% in [24] and -0.18 log10CFU/ml in assay [25].
Consider `Clc1ccccc1-c1nnn(CCCN2CCOCC2)n1`, for which the Activity was determined as 99.64% in assay [7]; 99.2% in assay [8]; 98.97% in assay [9]; 98.97% in assay [10]; 98.62% in assay [11]; 98.91% in assay [12]. In addition, the Activity in [13] stood at 92.76%; in [14] it was 97.16%; in assay [15], 98.01%; in assay [16], 99.02%; in [3], 98.11%; in assay [4] it was 98.83%. Moreover, the Activity in assay [17] is 90.79%; in assay [18], 98.01%; in [19], 98.25%; in assay [20], 98.94%; in assay [21] it was 98.7%; in assay [22] it was 99%. The Activity was 100% in [23], 99.12% in assay [24] and -0.08 log10CFU/ml in [25].
In the case of `CCOC(=O)CCn1nnc(-c2ccc(Cl)cc2)n1`, the Activity in [7] is on record as 100%; in assay [8] it was 98.78%; in assay [9], 97.97%; in assay [10], 98.86%; in assay [11], 99.85%; in assay [12], 99.07%. Further, the Activity in assay [13] was determined as 99.74%; in assay [14], 99.12%; in assay [15] it was 84.36%; in assay [16], 98.78%; in assay [3], 98.32%; in assay [4] it was 99%. The Activity in [17] came out at 99.95%; in [18] it was 98.87%; in assay [19], 99.92%; in assay [20], 98.85%; in assay [21] it was 99.88%; in [22] it was 98.8%. The Activity in assay [23] was 99.32%; in assay [24], 99.14%; in assay [25] it was 0.29 log10CFU/ml.
